Values after ≈ are worked out from the molar mass of the structure shown. Active and inactive are the calls of the source. The calls are words filed in the database; no cut-off is given here.
How the values were obtained:
Assay type in all cases: functional
Candida albicans [1] = assay: Growth inhibition of Candida albicans ATCC 10231 at 250 ug/ml incubated for 48 hrs under dark condition by broth microdilution assay relative to amphotericin B; settings: ATCC 10231, 48 h, read-out: GI
Summary of the method: (§1)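 Yeast broth microdilution (CLSI M27-A3), RPMI-1640, inoculum 1-5 x 10^3 CFU/mL, DMSO ≤1%, 48 h at 30 °C in a moist, dark chamber. […]. Triplicate; amphotericin B as positive control.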

[2] = Antioxidant activity assessed as fluorescent light-induced superoxide anion scavenging activity at 160 uM incubated for 10 mins by nitroblue tetrazolium dye based assay
Summary of the method: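 Superoxide generated photochemically in 50 mM phosphate buffer pH 7.8 with 13 mM L-methionine, 75 µM nitroblue tetrazolium, 100 µM EDTA and 2 µM riboflavin. Compound at 160 µM. 10 min at 25 °C under fluorescent light; dark controls. Read at 575 nm. Resveratrol as positive control; three independent experiments in triplicate.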

Candida albicans [3] = assay: Growth inhibition of Candida albicans ATCC 10231 at 3.9 ug/ml incubated for 48 hrs under dark condition by broth microdilution assay relative to amphotericin B; settings: ATCC 10231, 48 h, read-out: GI; summary of the method: as §1
Candida albicans [4] = assay: Growth inhibition of Candida albicans ATCC 10231 at 31.25 ug/ml incubated for 48 hrs under dark condition by broth microdilution assay relative to amphotericin B; settings: ATCC 10231, 48 h, read-out: GI; summary of the method: as §1
Candida albicans [5] = assay: Antifungal activity against Candida albicans ATCC 10231 incubated for 48 hrs under dark condition by broth microdilution assay; settings: ATCC 10231, 48 h
Summary of the method: (§2)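 Broth microdilution per CLSI M27-A3 in RPMI-1640. Inocula adjusted to 1-5 x 10^3 CFU/mL. Stocks in DMSO (≤1%), final 3.9-250.0 µg/mL. Incubated 48 h at 30 °C in a moist, dark chamber, read at OD 405. % inhibition computed from growth and sterility control wells, run in triplicate. MIC80/MIC50 taken from four-parameter logistic concentration-response curves; amphotericin B as positive control.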

Candida albicans [6] = assay: Growth inhibition of Candida albicans ATCC 10231 at 7.81 ug/ml incubated for 48 hrs under dark condition by broth microdilution assay relative to amphotericin B; settings: ATCC 10231, 48 h, read-out: GI; summary of the method: as §1
[7] = Antioxidant activity assessed as DPPH radical scavenging activity at 160 uM incubated for 30 mins under dark condition
Summary of the method: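 Compound at 160 µM incubated with 100 µM DPPH in ethanolic medium, stirred in the dark for 30 min, read at 517 nm. Resveratrol as positive control. Three independent experiments, each in triplicate.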

Candida albicans [8] = assay: Growth inhibition of Candida albicans ATCC 10231 at 15.62 ug/ml incubated for 48 hrs under dark condition by broth microdilution assay relative to amphotericin B; settings: ATCC 10231, 48 h, read-out: GI; summary of the method: as §1
[9] = Antifungal activity against Cryptococcus neoformans ATCC 32264 incubated for 48 hrs under dark condition by broth microdilution assay; summary of the method: as §2
Candida albicans [10] = assay: Growth inhibition of Candida albicans ATCC 10231 at 125 ug/ml incubated for 48 hrs under dark condition by broth microdilution assay relative to amphotericin B; settings: ATCC 10231, 48 h, read-out: GI; summary of the method: as §1
Candida albicans [11] = assay: Growth inhibition of Candida albicans ATCC 10231 at 62.5 ug/ml incubated for 48 hrs under dark condition by broth microdilution assay relative to amphotericin B; settings: ATCC 10231, 48 h, read-out: GI; summary of the method: as §1
[12] = Antioxidant activity assessed as DPPH radical scavenging activity incubated for 30 mins under dark condition
Summary of the method: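 DPPH (100 µM) in ethanolic medium, stirred 30 min in the dark, absorbance at 517 nm. Compound varied from 0 to 160 µg/mL to find the concentration scavenging 50% of radicals. Three independent experiments, each in triplicate.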

[13] = Antioxidant activity assessed as fluorescent light-induced superoxide anion scavenging activity incubated for 10 mins by nitroblue tetrazolium dye based assay
Summary of the method: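 Riboflavin/light superoxide system: 50 mM phosphate pH 7.8, 13 mM L-methionine, 75 µM NBT, 100 µM EDTA, 2 µM riboflavin, compound 0-200 µg/mL. Fluorescent light for 10 min at 25 °C, dark controls, scavenging measured at 575 nm. Resveratrol as reference.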

MIC50 (Candida albicans [5]) [µg/mL]	MIC80 (Candida albicans [5]) [µg/mL]	MIC50 [9] [µg/mL]	MIC80 [9] [µg/mL]	SMILES	inhibition of growth at 250 µg/mL (Candida albicans [1]) [%]	Activity [2]	inhibition of growth at 3.9 µg/mL (Candida albicans [3]) [%]	inhibition of growth at 31.25 µg/mL (Candida albicans [4]) [%]	inhibition of growth at 7.81 µg/mL (Candida albicans [6]) [%]	Activity [7]	inhibition of growth at 15.62 µg/mL (Candida albicans [8]) [%]	inhibition of growth at 125 µg/mL (Candida albicans [10]) [%]	inhibition of growth at 62.5 µg/mL (Candida albicans [11]) [%]	SC50 [12] [µM]	SC50 [13] [µM]
250 (≈ 835 µM)	> 250	> 250	> 250	Fc1ccc2nc(-c3ccccc3)cc(-c3ccccc3)c2c1	67.5	< 10%	0	11.8	2.01	–	4.27	34.2	18.4	–	–
> 250	> 250	15.6 (≈ 49.4 µM)	> 250	Clc1ccc2nc(-c3ccccc3)cc(-c3ccccc3)c2c1	89.8	< 10%	0	20	8.07	–	14	53.9	33.1	–	–
> 250	> 250	3.9 (≈ 11.6 µM)	15.6 (≈ 46.2 µM)	CC(C)(C)c1ccc2nc(-c3ccccc3)cc(-c3ccccc3)c2c1	7.81	50%	0	0	0	–	0	1.84	0	> 250	> 250
> 250	> 250	125 (≈ 383 µM)	250 (≈ 766 µM)	O=[N+]([O-])c1ccc2nc(-c3ccccc3)cc(-c3ccccc3)c2c1	36.1	Active	0	1.57	0	45 to 55%	0	15.4	5.93	104	> 250
250 (≈ 768 µM)	> 250	250 (≈ 768 µM)	> 250	O=C(O)c1ccc2nc(-c3ccccc3)cc(-c3ccccc3)c2c1	57.5	Active	0	11.9	5.63	–	7.19	34.6	22.6	–	–
250 (≈ 763 µM)	> 250	15.6 (≈ 47.6 µM)	31.2 (≈ 95.3 µM)	CSc1ccc2nc(-c3ccccc3)cc(-c3ccccc3)c2c1	66.3	Active	4.72	16	11.2	–	11.2	39.2	21.7	–	–
250 (≈ 841 µM)	> 250	125 (≈ 420 µM)	250 (≈ 841 µM)	Oc1ccc2nc(-c3ccccc3)cc(-c3ccccc3)c2c1	12.2	Active	0	0	0	70 to 85%	0	3.51	0	> 250	> 250
250 (≈ 816 µM)	> 250	125 (≈ 408 µM)	250 (≈ 816 µM)	N#Cc1ccc2nc(-c3ccccc3)cc(-c3ccccc3)c2c1	69.9	Active	0	12.7	8.25	70 to 85%	9.26	39	19.7	19.5	220
> 250	> 250	15.6 (≈ 52.5 µM)	> 250	Oc1ccc2c(-c3ccccc3)cc(-c3ccccc3)nc2c1	53.9	–	0	12.8	0	70 to 85%	80.4	29.9	21.2	–	–

More lines, now with the values behind:

SMILES	MIC50 (Candida albicans [5]) [µg/mL]	MIC80 (Candida albicans [5]) [µg/mL]	MIC50 [9] [µg/mL]	MIC80 [9] [µg/mL]	inhibition of growth at 250 µg/mL (Candida albicans [1]) [%]	Activity [2]	inhibition of growth at 3.9 µg/mL (Candida albicans [3]) [%]	inhibition of growth at 31.25 µg/mL (Candida albicans [4]) [%]	inhibition of growth at 7.81 µg/mL (Candida albicans [6]) [%]	Activity [7]	inhibition of growth at 15.62 µg/mL (Candida albicans [8]) [%]	inhibition of growth at 125 µg/mL (Candida albicans [10]) [%]	inhibition of growth at 62.5 µg/mL (Candida albicans [11]) [%]	SC50 [12] [µM]	SC50 [13] [µM]
O=[N+]([O-])c1ccc(-c2cc(-c3ccccc3)c3cc(Br)ccc3n2)cc1	> 250	> 250	> 250	> 250	18.2	Active	0	4.01	1.55	40%	2.64	5.11	4.28	–	–
COc1cc2nc(-c3ccccc3)cc(-c3ccccc3)c2c(OC)c1OC	125 (≈ 337 µM)	125 (≈ 337 µM)	7.8 (≈ 21 µM)	15.6 (≈ 42 µM)	100	Active	0	8.13	6.81	70 to 85%	6.76	86.7	20.7	18.9	> 250
FC(F)(F)c1ccc2nc(-c3ccccc3)cc(-c3ccccc3)c2c1	> 250	> 250	250 (≈ 716 µM)	250 (≈ 716 µM)	20.1	–	0	7.83	2.81	45 to 55%	3.65	14	8.77	261	> 250
Oc1ccc(/C=C/c2cc(O)cc(O)c2)cc1	–	–	–	–	–	Active	–	–	–	Active	–	–	–	8.2	255
COc1ccc(-c2cc(-c3ccccc3)c3cc(Br)ccc3n2)cc1	> 250	> 250	> 250	> 250	10.6	Active	0	4.5	0	–	4.06	8.32	4.57	–	–
C[C@@H]1[C@H](O)[C@@H](C)/C=C/C=C/C=C/C=C/C=C/C=C/C=C/[C@H](O[C@@H]2O[C@H](C)[C@@H](O)[C@H](N)[C@@H]2O)C[C@@H]2O[C@](O)(C[C@@H](O)C[C@@H](O)[C@H](O)CC[C@@H](O)C[C@@H](O)CC(=O)O[C@H]1C)C[C@H](O)[C@H]2C(=O)O [AMPHOTERICIN B]	0.06 (≈ 0.0649 µM)	0.12 (≈ 0.13 µM)	0.12 (≈ 0.13 µM)	0.25 (≈ 0.271 µM)	–	–	–	–	–	–	–	–	–	–	–
FC(F)(F)c1cc2nc(-c3ccccc3)cc(-c3ccccc3)c2cc1Cl	250 (≈ 651 µM)	> 250	250 (≈ 651 µM)	> 250	54.1	–	0	9.41	3.5	–	5.36	25.7	15.7	–	–

Reference: ChEMBL document CHEMBL3875213, “Quinolines: Microwave-assisted synthesis and their antifungal, anticancer and radical scavenger properties” (Bioorg Med Chem, 2017)
